Assay results reported in ChEMBL document CHEMBL1132587, “Synthesis and serotonergic activity of 3-[2-(pyrrolidin-1-yl)ethyl]indoles: potent agonists for the h5-HT1D receptor with high selectivity over the h5-HT1B receptor” (J Med Chem, 1999).
Several values for one entry are separate records, joined by “and”; a condition that tells them apart may be missing. Identical values can stand only once.

Experiments:
[1] = molecular target: T1, 5-hydroxytryptamine receptor 1B (Homo sapiens, UniProt P28222); assay: Displacement of [3H]5-HT binding from the cloned human 5-hydroxytryptamine 1B receptor stably expressed in CHO cells; assay type: cell-based
[2] = molecular target: T2, 5-hydroxytryptamine receptor 1D (Homo sapiens, UniProt P28221); assay: Stimulation of [35S]GTP-gamma-S, binding in CHO cells expressing the 5-hydroxytryptamine 1D receptor; assay type: functional, cell-based
[3] = molecular target: T2, 5-hydroxytryptamine receptor 1D; assay: Displacement of [3H]5-HT binding from the cloned human 5-hydroxytryptamine 1D receptor stably expressed in CHO cells; assay type: cell-based
Rattus norvegicus [4] = assay: Hepatic portal vein plasma concentration after oral administration; assay type: functional, organism-based
Summary of the method: (§1)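 Fasted (≥12 h) rats, ~300 g, given 3 mg/kg orally in aqueous formulation (5 mL/kg); four rats per time point, isoflurane anaesthesia, hepatic portal vein blood at 0.5 or 2 h; plasma extracted (liquid-liquid or solid-phase) and analysed by reversed-phase HPLC with UV or fluorescence detection.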

[5] = molecular target: T3, 5-hydroxytryptamine receptor 1A (Homo sapiens, UniProt P08908); assay: Affinity of compound towards 5-hydroxytryptamine 1A receptor was evaluated using radioligand binding technique
T3 sequence (P08908 whole entry): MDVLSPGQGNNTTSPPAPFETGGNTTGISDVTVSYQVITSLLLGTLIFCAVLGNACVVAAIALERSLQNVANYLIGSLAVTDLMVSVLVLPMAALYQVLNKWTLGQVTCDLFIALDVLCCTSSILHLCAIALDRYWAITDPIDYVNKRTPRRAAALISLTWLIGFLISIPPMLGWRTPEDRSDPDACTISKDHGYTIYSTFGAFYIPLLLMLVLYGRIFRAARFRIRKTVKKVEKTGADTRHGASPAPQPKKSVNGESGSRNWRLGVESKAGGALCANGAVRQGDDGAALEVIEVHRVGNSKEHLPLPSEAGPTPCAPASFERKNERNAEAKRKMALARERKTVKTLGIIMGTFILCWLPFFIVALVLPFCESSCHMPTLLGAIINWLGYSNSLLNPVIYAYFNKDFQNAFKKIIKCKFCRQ

[6] = molecular target: T1, 5-hydroxytryptamine receptor 1B; assay: Affinity of compound towards 5-hydroxytryptamine 1B receptor was evaluated using radioligand binding technique
[7] = molecular target: T2, 5-hydroxytryptamine receptor 1D; assay: Affinity of compound towards 5-hydroxytryptamine 1D receptor was evaluated using radioligand binding technique
[8] = molecular target: 5-hydroxytryptamine receptor 2A (Rattus norvegicus) (UniProt P14842); assay: Affinity of compound towards rat 5-hydroxytryptamine 2A receptor was evaluated using radioligand binding technique
Rattus norvegicus [9] = assay: Hepatic portal vein plasma concentration after administration; assay type: functional, organism-based; summary of the method: as §1

T2 sequence (P28221 whole entry): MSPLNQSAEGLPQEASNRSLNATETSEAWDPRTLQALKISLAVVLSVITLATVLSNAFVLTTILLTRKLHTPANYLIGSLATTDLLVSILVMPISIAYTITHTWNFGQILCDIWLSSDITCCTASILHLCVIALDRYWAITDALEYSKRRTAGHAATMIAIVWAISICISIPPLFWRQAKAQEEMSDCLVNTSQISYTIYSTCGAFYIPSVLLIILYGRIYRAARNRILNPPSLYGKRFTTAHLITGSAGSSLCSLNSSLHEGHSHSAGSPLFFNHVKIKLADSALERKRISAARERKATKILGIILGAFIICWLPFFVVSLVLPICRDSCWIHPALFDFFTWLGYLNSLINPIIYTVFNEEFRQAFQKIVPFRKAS
Chain of 5-hydroxytryptamine receptor 2A (Rattus norvegicus) (P14842 whole entry, looked up): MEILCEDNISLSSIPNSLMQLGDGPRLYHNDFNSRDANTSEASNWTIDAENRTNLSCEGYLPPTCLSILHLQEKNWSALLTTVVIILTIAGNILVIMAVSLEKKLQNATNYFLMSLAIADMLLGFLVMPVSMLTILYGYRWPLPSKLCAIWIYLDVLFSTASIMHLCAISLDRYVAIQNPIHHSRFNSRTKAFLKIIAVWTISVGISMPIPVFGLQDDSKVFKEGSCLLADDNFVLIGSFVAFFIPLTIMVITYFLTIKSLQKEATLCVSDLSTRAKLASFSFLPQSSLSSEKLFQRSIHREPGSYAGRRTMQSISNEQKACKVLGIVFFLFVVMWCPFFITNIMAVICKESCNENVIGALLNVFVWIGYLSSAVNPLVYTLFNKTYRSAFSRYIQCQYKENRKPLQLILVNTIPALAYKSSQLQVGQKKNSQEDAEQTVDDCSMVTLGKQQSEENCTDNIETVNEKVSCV
T1 sequence (P28222 whole entry): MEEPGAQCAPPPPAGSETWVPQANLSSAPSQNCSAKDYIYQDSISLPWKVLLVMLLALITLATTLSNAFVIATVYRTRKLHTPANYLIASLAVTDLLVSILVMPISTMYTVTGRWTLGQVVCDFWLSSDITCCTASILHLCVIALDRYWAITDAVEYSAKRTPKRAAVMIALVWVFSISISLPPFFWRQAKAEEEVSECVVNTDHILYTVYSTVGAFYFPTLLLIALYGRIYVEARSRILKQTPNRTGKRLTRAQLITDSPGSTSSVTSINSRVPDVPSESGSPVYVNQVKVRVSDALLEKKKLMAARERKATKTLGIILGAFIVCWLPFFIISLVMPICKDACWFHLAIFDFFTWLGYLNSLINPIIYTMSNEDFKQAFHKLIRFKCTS

SMILES | IC50 [1] | EC50 [2] | IC50 [3] | other results
O[C@@H]1CCN(CCc2c[nH]c3ccc(-n4cnnc4)cc23)C1 | 93 nM | 7.8 nM | 9 nM | 
CC(=O)N(Cc1ccccc1)C[C@@H]1CCN(CCc2c[nH]c3ccc(-n4cnnc4)cc23)C1 | 11 nM |  | 1.1 nM | 
c1ccc(COC[C@@H]2CCN(CCCc3c[nH]c4ccc(-n5cnnc5)cc34)C2)cc1 | 33 nM |  | 2.1 nM | 
CN(Cc1ccccc1)C[C@@H]1CCN(CCc2c[nH]c3ccc(-n4cnnc4)cc23)C1 | 32 nM | 1.5 nM |  | 
CC(C)(NC[C@@H]1CCN(CCc2c[nH]c3ccc(-n4cnnc4)cc23)C1)c1ccccc1 | 39 nM | 0.3 nM | 1 nM | 
C=CCNC[C@@H]1CCN(CCc2c[nH]c3ccc(-n4cnnc4)cc23)C1 | 325 nM |  | 17 nM | 
c1cc(CNC[C@@H]2CCN(CCc3c[nH]c4ccc(-n5cnnc5)cc34)C2)ccn1 | 110 nM | 9.5 nM | 8.5 nM | 
CN(Cc1ccccc1)[C@@H]1CCN(CCc2c[nH]c3ccc(-n4cnnc4)cc23)C1 |  |  | 37 nM | 
c1ccc(CNC[C@@H]2CCN(CCc3c[nH]c4ccc(Cn5cncn5)cc34)C2)cc1 | 260 nM | 4.9 nM | 3.2 nM | Plasma concentration (Rattus norvegicus [4]): < 25 ng/mL and 55 ng/mL
C[C@H](NC[C@@H]1CCN(CCc2c[nH]c3ccc(C[C@H]4COC(=O)N4)cc23)C1)c1ccccc1 | 49 nM | 0.5 nM | 0.3 nM | IC50 [5]: 8.7 nM; IC50 [6]: 50 nM; IC50 [7]: 0.3 nM; IC50 [8]: 2200 nM
c1coc(CNC[C@@H]2CCN(CCc3c[nH]c4ccc(-n5cnnc5)cc34)C2)c1 | 20 nM | 2.8 nM | 1.5 nM | 
c1ccc(COC[C@@H]2CCN(CCc3c[nH]c4ccc(-n5cnnc5)cc34)C2)cc1 | 85 nM |  |  | 
c1ccc(CNC[C@@H]2CCN(CCc3c[nH]c4ccc(-n5cnnc5)cc34)C2)cc1 |  | 0.8 nM |  | IC50 [5]: 5.4 nM; Plasma concentration (Rattus norvegicus [4]): < 5 ng/mL
CC(=O)Nc1ccc(CNC[C@@H]2CCN(CCc3c[nH]c4ccc(-n5cnnc5)cc34)C2)cc1 | 165 nM | 10 nM | 12 nM | 
C[C@H](NC[C@@H]1CCN(CCc2c[nH]c3ccc(-n4cnnc4)cc23)C1)c1ccccc1 | 41 nM | 0.63 nM | 0.45 nM | 
CN(Cc1ccccc1)C[C@@H]1CCN(CCCc2c[nH]c3ccc(-n4cnnc4)cc23)C1 | 59 nM |  | 4.2 nM | 
C[C@@H](NC[C@@H]1CCN(CCc2c[nH]c3ccc(-n4cnnc4)cc23)C1)c1ccccc1 | 74 nM | 2.1 nM | 0.72 nM | 
c1cncc(CNC[C@@H]2CCN(CCc3c[nH]c4ccc(-n5cnnc5)cc34)C2)c1 | 62 nM |  | 3.8 nM | 
CNS(=O)(=O)Cc1ccc2[nH]cc(CCN3CC[C@@H](CNCc4ccccc4)C3)c2c1 | 62 nM | 3.5 nM | 1.1 nM | IC50 [5]: 41 nM; IC50 [6]: 62 nM; IC50 [7]: 1.1 nM; IC50 [8]: 5800 nM

SMILES | IC50 [1] | EC50 [2] | IC50 [3] | other results
CN(Cc1ccccc1)C[C@@H]1CCN(CCc2c[nH]c3ccc(Cn4cncn4)cc23)C1 | 575 nM | 11 nM | 7.7 nM | Plasma concentration (Rattus norvegicus [4]): 39 ng/mL and 114 ng/mL
c1cc2[nH]cc(CCN3CCCC3)c2cc1-n1cnnc1 | 28 nM | 2.3 nM | 3.1 nM | 
c1cc(CNC[C@@H]2CCN(CCc3c[nH]c4ccc(-n5cnnc5)cc34)C2)co1 | 12 nM | 1.3 nM | 0.45 nM | 
c1ccc(COC[C@@H]2CCCN2CCc2c[nH]c3ccc(-n4cnnc4)cc23)cc1 | 2.7 nM |  | 0.81 nM | 
CN(Cc1ccccc1)C[C@@H]1CCN(CCc2c[nH]c3ccc(C[C@H]4COC(=O)N4C)cc23)C1 | 69 nM | 3.2 nM | 1.7 nM | 
c1ccc(CNC[C@@H]2CCN(CCc3c[nH]c4ccc(-n5cnnc5)cc34)C2)nc1 | 48 nM |  | 3.6 nM | 
c1ccc(CO[C@H]2CCN(CCc3c[nH]c4ccc(-n5cnnc5)cc34)C2)cc1 | 275 nM | 31 nM | 20 nM | 
OC[C@@H]1CCN(CCc2c[nH]c3ccc(-n4cnnc4)cc23)C1 | 93 nM |  | 26 nM | 
c1ccc(NC[C@@H]2CCN(CCc3c[nH]c4ccc(-n5cnnc5)cc34)C2)cc1 | 87 nM |  | 9.1 nM | 
CN(C)CCc1c[nH]c2ccc(-n3cnnc3)cc12 | 1.3 nM | 0.4 nM |  | 
O=C1N[C@@H](Cc2ccc3[nH]cc(CCN4CC[C@@H](CNCc5ccccc5)C4)c3c2)CO1 | 49 nM | 1.7 nM | 0.35 nM | IC50 [5]: 17 nM; IC50 [6]: 49 nM; IC50 [7]: 0.35 nM; Plasma concentration (Rattus norvegicus [9]): < 2 ng/mL and 4 ng/mL; IC50 [8]: 3000 nM
c1ccc(COC[C@H]2CCCN2CCc2c[nH]c3ccc(-n4cnnc4)cc23)cc1 | 575 nM |  | 95 nM | 
c1ccc(CCNC[C@@H]2CCN(CCc3c[nH]c4ccc(-n5cnnc5)cc34)C2)cc1 | 125 nM | 6.2 nM | 2.6 nM | 
c1cc2[nH]cc(CCN3CCC3)c2cc1-n1cnnc1 | 4.4 nM |  | 1.1 nM | 
C[C@H](NC[C@@H]1CCN(CCc2c[nH]c3ccc(Cn4cncn4)cc23)C1)c1ccccc1 | 305 nM | 3 nM | 2.5 nM | 
c1ccc(CNC[C@H]2CCN(CCc3c[nH]c4ccc(-n5cnnc5)cc34)C2)cc1 | 47 nM |  |  | 
CN(Cc1ccccc1)C[C@@H]1CCCN1CCc1c[nH]c2ccc(-n3cnnc3)cc12 | 15 nM | 3 nM | 0.8 nM | 
C[C@@H](c1ccccc1)N(C)C[C@@H]1CCN(CCc2c[nH]c3ccc(Cn4cncn4)cc23)C1 | 87 nM | 4.5 nM | 0.7 nM | 
